From PubChem
Shown are actives, neighbours in structure and some others; about 2.3% of the full set was active somewhere.
Autophagy mod: modulators of autophagy. MEF GFP-LC3 puncta imaging; test concentration mostly 10 µM. calls only at 10 µM (by protocol). actives 0.98% (n = 190,000). AID 463193;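 active means percentage of spot-positive cells more than 3 SD above its plate mean, without a fluorescence outlier flag or 80% toxicity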;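 further: spot-positive cell cutoff set from DMSO-treated cells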
MT stabilize HCS: stabilizes microtubules in HeLa cells. actives 0.83% (n = 200,000). HeLa tubulin immunostaining HCS, 24 h; share of cells brighter than vehicle mean+2SD. % tubulin-high responders, % at 10 µM;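 active means plate Z-score above 3 for both tubulin-high and condensed-nucleus cell shares, with cell loss under 80%, at 10 µM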;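 further: anti alpha tubulin signal scored within the nucleus-defined area of each cell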
Dynein cargo inh: dynein cargo transport inhibition | 3617.4 mouse cells, GR-EGFP nuclear translocation imaging; test concentration mostly 20 µM; stimulated with dexamethasone, 1 µM; active compounds read low | z-score, hits read low | actives 0.47% (n = 220,000) | AID 1381;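 active means plate z-score of nuclear minus cytoplasmic receptor signal below a set negative limit, without overly bright fluorescence or cell loss, cut at about -3.5 in these data, passing the limit was not always enough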;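 further: z-score of nuclear minus cytoplasmic ring GR-EGFP intensity difference per well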
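medium = tetracycline-free induction medium containing charcoal-stripped FBS | also added = 1.0 µM final dexamethasone stimulus | schedule = 48 h induction, 1 h compound, 30 min dex at 37 °C | technique = fixed, Hoechst-stained cells imaged at 10x for EGFP | measure = GR-EGFP nuclear translocation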
Insulin prom up: MIN6 insulin promoter up-regulation; MIN6 insulin promoter-GFP reporter, high-content imaging; active compounds read high; z-score at 5 µM; actives 0.3% (n = 190,000);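 active means z-score above 3 at 5 µM with at least 500 cells counted in the well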
bCat nuc transl: beta-catenin nuclear translocation modulation; HeLa beta-catenin nuclear translocation, immunofluorescence imaging; nuclear translocation activity, % at 5 µM; actives 0.3% (n = 190,000); AID 1665;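 active means nuclear translocation activity above 50% at 5 µM, with a well cell count of 50 or more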;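 further: per-cell ratio of nuclear to cytoplasmic median beta-catenin stain intensity; plate controls were DMSO negative control for no effect and GSK-3 inhibitor IX positive control for full effect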
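test system = HeLa cells, endogenous beta-catenin | dosing = single 5 µM dose plus 0.02–20 µM confirmation series | times = compound treatment 24 h, 37°C, 5% CO2 | technique = beta-catenin immunofluorescence imaging with DAPI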
* hit, by the source's call; i = inactive; nt = no result shown; + = active, no number.

SMILES | Autophagy mod | MT stabilize HCS | Dynein cargo inh | Insulin prom up | bCat nuc transl
CCC(C)N(CC(=O)Nc1cccc(C)c1C)C(=O)CCl (centres undefined) | + | 18 | -3.3 | 0.22 | 7
c1ccc(CCNc2nc3ccccc3n3nnnc23)cc1 | + | 3 | -1 | 0.88 | -1
O=C(COC(=O)c1ccccc1)NCC1CCCO1 (centres undefined) | i | 1 | -0.22 | nt | -8
CCCOc1c(OC)cccc1C1CC(=O)Nc2cc3c(cc21)OCO3 (centres undefined) | i | 37* | 0.87 | 0.11 | -1
CCCCOc1ccc(-c2cc(C(F)(F)F)c(C#N)c(SCC(=O)O)n2)cc1 | + | 2 | -1 | nt | 1
CC(C)CN1C(=O)C(=Nc2cccnc2)c2ccccc21 | i | 3 | 0.071 | 0.18 | 7
COc1ccccc1N1CCN(C(=O)c2c(-c3ccccc3)noc2C)CC1 | i | 28* | -0.48 | -0.63 | 126*
Cn1nc(C(=O)Nc2nc3ccccc3[nH]2)ccc1=O | i | 2 | 1.1 | 1.2 | 1
CC1CC(C)CN(C(=O)c2cc3cc(Br)cc(Br)c3o2)C1 (centres undefined) | i | 3 | -0.19 | -0.02 | 12
COc1cccc(-c2nc(N3CCCC3)c3ccccc3n2)c1O | nt | nt | 0.45 | -1.3 | 0
O=C(NCCO)/C(=C/c1ccc2c(c1)OCO2)NC(=O)c1ccc(Br)cc1 | + | 3 | 1.7 | 0.2 | 0
CCOc1ccc(NC(=O)C2CCC(C)(C(=O)O)C2(C)C)cc1 (centres undefined) | i | 4 | 0.091 | 3.6* | -2
N#CC1=C2SCC(O)(c3ccccc3)N2C(=O)CC1c1cccs1 (centres undefined) | i | 32* | -0.76 | -0.77 | 176*
COc1ccc(C2c3ccc(O)cc3Oc3ncn4nc(-c5cccnc5)nc4c32)cc1OC (centres undefined) | nt | nt | 1.1 | -1.1 | 0
COc1ccc(/C=N/NC(=O)c2ccc(Cl)cc2Cl)cc1COC(C)=O | i | 21* | 0.9 | 0.83 | 2
O=C1NNC(c2ccccc2)=N/C1=C\c1ccco1 | nt | nt | -2.6 | 0.37 | -2
Cc1ccc(CN2CCN(C3CCCC3)C(CCO)C2)s1 (centres undefined) | i | 3 | -0.091 | 0.32 | 0
Cn1cc(C(=O)Nc2ccc(Cl)cc2)c(C(F)(F)F)n1 | + | 2 | -0.34 | -0.15 | 0
CC1CCCCN1CCNC(=O)Cn1nc(-c2ccccc2)ccc1=O (centres undefined) | + | 4 | -0.69 | 0.27 | nt
CC(=O)Oc1ccc2c(c1)Oc1cc(OC(C)=O)ccc1C21OC(=O)c2ccccc21 | i | 4 | -4.7* | nt | 0
N#CC(C#N)=C1C=CC=CN1/C(=C\c1ccccc1Cl)C(=O)c1ccccc1 | i | 5 | -4.1* | -0.32 | 5
CC1(C)Cc2c(c(-c3ccccc3)[nH]c(=O)c2C#N)CO1 | i | 3 | 0.33 | 3.4* | 8
CCc1ccc(-c2csc3[n+]2CCN3C(C)=O)cc1 | i | 3 | -0.29 | 0.7 | -5
Nc1ccc([N+](=O)[O-])cc1C(=O)NNC(=O)c1ccco1 | nt | nt | 1.3 | -0.29 | 0
CCOc1ccc(Nc2nc(Nc3ccc(O)cc3)nc(C)c2[N+](=O)[O-])cc1 | i | 3 | -0.58 | -1.3 | 1
SMILES | Autophagy mod | MT stabilize HCS | Dynein cargo inh | Insulin prom up | bCat nuc transl
CC(=O)NC(=S)Nc1ccc2oc(=O)ccc2c1 | nt | nt | 2 | -0.24 | -2
CCCn1nc([N+](=O)[O-])c(C(C#N)c2nc3ccccc3o2)c(Cl)c1=O (centres undefined) | i | 4 | 0.058 | 1.3 | 1
Cc1ccc(S(=O)(=O)C(C#N)=C2N(C)c3ccccc3N2C)cc1 | + | 2 | 1.3 | -0.44 | -2
COc1cccc(-c2nn(C)c3sc(C(=O)NCc4ccc(C)cc4)cc23)c1 | i | 1 | 0.21 | -1.1 | nt
CC(=O)c1ccc(N2CCN(C(=O)C3CCC3)CC2)cc1 | + | 2 | 0.16 | 1.9 | nt
CCC(C)NC(=O)Nc1ccc(C)cc1C (centres undefined) | i | 2 | 0.02 | -0.09 | -1
CCc1nnc2n1N=C(c1ccc(-c3cc(Cl)ccc3Cl)o1)CS2 | + | 8 | 0.0085 | -0.58 | 0
COc1ccc(C)cc1-n1cnnn1 | nt | nt | 2 | -0.61 | 2
COC(=O)c1nnn(CC(=O)NC(=O)Nc2cccc(Cl)c2C)c1C(=O)OC | i | 2 | 1.2 | -0.27 | 0
O=[N+]([O-])c1ccc(N/N=C/c2ccc(O)c(O)c2O)c(S(=O)(=O)N2CCOCC2)c1 | i | 4 | -1.5 | -0.04 | 2
CC(C)c1ccc(C2CC(=O)N3CN(C)CSC3=C2C#N)cc1 (centres undefined) | i | 5 | -0.43 | -0.09 | nt
CC(CNC(=O)CCc1nnc(CCC2CCCCC2)o1)c1ccccc1 (centres undefined) | i | 3 | -0.35 | 0.15 | 0
COc1ccc(N2C(=O)CC(NCc3ccc(F)cc3)C2=O)cc1 (centres undefined) | + | 4 | -0.44 | nt | 0
Cn1nc([N+](=O)[O-])c(C(C#N)c2ccccn2)c(Cl)c1=O (centres undefined) | i | 7 | -5.9* | 0.15 | -3
O=c1ccn(CCc2c[nH]c3ccccc23)c2c1CCCC2 | i | 4 | -0.51 | -0.34 | 4
N/C(CN1CCCCC1)=N\S(=O)(=O)c1cc(Cl)cc(Cl)c1 | nt | nt | -0.91 | 0.1 | -2
N#CC1=C(N)Oc2ccc3ccccc3c2C1c1cccnc1 (centres undefined) | i | 16* | 1.8 | -0.33 | -2
O=C1CN(c2nc(-c3ccccc3)c3cc(Cl)ccc3n2)c2ccccc2N1 | + | 2 | 5.4 | 0.57 | 0
COC(=O)C1=C(C)NC(C)=C(C(=O)OC)C1c1cc2ccc(C)cc2[nH]c1=O | i | 31* | -0.36 | -0.24 | 0
C=C(C)CC1(NC(C)c2ccccc2)CCCCC1 (centres undefined) | i | 4 | 3.5 | 0.11 | nt
Cc1ccc(-n2nnnc2SCC(=O)c2cc(C)n(-c3cc(C)on3)c2C)cc1 | i | 7.5* | -0.42 | 0.15 | 6
Cc1cccn2c(=O)c(/C=N/O)c(N3CCOCC3)nc12 | i | 2 | -0.11 | 0.87 | nt
CCOC(=O)C/C(N)=N/NC(=O)c1ccc(Cl)cc1Cl | i | 2 | -0.39 | -0.3 | 0
CCOC(=O)COc1ccccc1/C=C\[N+](=O)[O-] | i | 2 | -3.6* | -0.32 | 1
COc1ccc2c(c1)C(C)=CC(C)(C)N2S(=O)(=O)c1ccc(C)cc1 | i | 9 | -0.75 | -2.5 | 63*
